# Assay results pooled from the literature.
# Compare with care: the assays were run in different laboratories.
# Cell line: HT-29
# Effect on: cell growth or viability
Compound,technique,concentration,time,inhibition [%]
COc1ccc(C(=O)/C=C/c2ccc3c(c2)OCCO3)cc1S(N)(=O)=O,SRB,10 µM,,67
COc1cccc2c1C(=O)c1c(O)c3c(c(O)c1C2=O)C[C@@](O)(C(=O)CO)C[C@@H]3O[C@H]1C[C@H](N)[C@H](O)[C@H](C)O1,SRB,10 µg/mL,48 h,97.1
CN1C(=O)/C(=N\NC(=O)c2cc3ccccc3[nH]2)c2cc(Cl)ccc21,,30 µM,,92.4
COc1cc2ncnc(NN=C3C(=O)Nc4ccc(C)cc43)c2cc1OC,,30 µM,,49.3
CN1C(=O)/C(=N\NC(=O)c2cc3ccccc3[nH]2)c2ccccc21,,30 µM,,78.5
COc1ccc(C(=O)/C=C/c2cccc(Cl)c2)cc1S(N)(=O)=O,SRB,10 µM,,99
COc1ccc(C2=Nn3c(NN=C4C(=O)Nc5ccc(Cl)cc54)nnc3SC2)cc1,SRB,10 µM,,27
COc1cc2ncnc(NN=C3C(=O)Nc4ccc(Br)cc43)c2cc1OC,,10 µM,,18.6
COc1ccc(C(=O)/C=C/c2ccccc2Br)cc1S(N)(=O)=O,SRB,10 µM,,117
COc1ccc(-c2nc(NN=C3C(=O)Nc4ccccc43)c3ccccc3n2)cc1OC,,30 µM,,38.1
O=C1Nc2ccccc2/C1=N/NC(=O)c1cc2ccccc2[nH]1,,30 µM,,75.4
COc1ccc(C(=O)/C=C/c2c(F)cccc2Cl)cc1S(N)(=O)=O,SRB,10 µM,,92
COc1cc2ncnc(NN=C3C(=O)Nc4ccc(F)cc43)c2cc1OC,,10 µM,,13.2
COc1ccc(C(=O)/C=C/c2ccc3ccccc3c2)cc1S(N)(=O)=O,SRB,10 µM,,126
COc1ccc2c(c1)/C(=N/NC(=O)c1cc3ccccc3[nH]1)C(=O)N2C,,30 µM,,90.8
O=C1Nc2ccccc2C1=NNc1nnc2n1N=C(c1ccccc1)CS2,SRB,10 µM,,28
O=C(N/N=C1\C(=O)N(c2ccccc2)c2ccccc21)c1cc2ccccc2[nH]1,,30 µM,,97
COc1ccc(-c2nc(NN=C3C(=O)Nc4ccc(F)cc43)c3ccccc3n2)cc1OC,,30 µM,,9.6
COc1ccccc1/C=C/C(=O)c1ccc(OC)c(S(N)(=O)=O)c1,SRB,10 µM,,81
O=C1Nc2ccccc2C1=NNc1nnc(Cc2ccccc2)c2ccccc12,,30 µM,,87.6
O=C1Nc2ccc(Cl)cc2/C1=N/NC(=O)c1cc2ccccc2[nH]1,,30 µM,,29.4
